# An excerpt weighted towards active compounds, which were near 2.5% of everything screened.
# NSD2 HMT inh: inhibitors of human histone methyltransferase NSD2 | O96028 | NSD2 peptide methylation, AlphaScreen, 120 min | inhibition, % at 12.5 µM | 310,000 compounds, 0.54% hits
# Dyrk1A ADPGlo: blocks rat Dyrk1A kinase activity | 310,000 compounds, 0.43% hits | ADP-Glo luminescence, NFATc1 peptide | inhibition, % at 12.5 µM;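 further: plate controls were vehicle with enzyme for no effect and no enzyme for full effect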
# SR-BI HDL uptake: inhibitors of mouse SR-BI mediated HDL lipid uptake. ldlA[mSR-BI] CHO cells, DiI-HDL uptake fluorescence, 3 h. inhibition, % at 12.5 µM. 320,000 compounds, 0.96% hits. AID 488896;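 active means mean replicate inhibition of at least 70% and a set share of replicates each scoring 70 or more; inconclusive means meets just one of the two criteria; inactive means fails both criteria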;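 further: 0% = median of neutral control wells and 100% = median of positive control wells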
# Target sequence (Q61009 whole entry, looked up): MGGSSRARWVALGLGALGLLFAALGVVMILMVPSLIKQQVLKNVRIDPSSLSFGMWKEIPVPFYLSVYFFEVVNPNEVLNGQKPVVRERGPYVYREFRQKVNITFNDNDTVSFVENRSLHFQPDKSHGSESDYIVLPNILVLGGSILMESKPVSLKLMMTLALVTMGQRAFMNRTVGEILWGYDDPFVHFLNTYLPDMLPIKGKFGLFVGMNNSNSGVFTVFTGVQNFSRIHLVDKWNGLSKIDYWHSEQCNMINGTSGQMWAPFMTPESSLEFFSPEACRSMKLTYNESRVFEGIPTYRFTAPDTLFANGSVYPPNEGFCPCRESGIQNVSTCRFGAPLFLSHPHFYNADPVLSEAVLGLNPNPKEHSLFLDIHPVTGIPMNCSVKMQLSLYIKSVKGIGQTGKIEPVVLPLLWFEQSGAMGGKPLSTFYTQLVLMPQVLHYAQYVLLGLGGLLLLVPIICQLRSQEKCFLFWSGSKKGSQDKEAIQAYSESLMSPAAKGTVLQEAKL
# dFosB activator: activators of mouse delta FosB homodimer; 340,000 compounds, 0.99% hits; AID 493131; P13346; purified delta FosB, TAMRA-CDK5 oligo fluorescence polarization; percent of positive-control signal above neutral wells; activation, % at 25 µM;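 active means mean activation above about 17%, with every replicate also reaching it, limit read from the data, passing the limit was not always enough; inconclusive means only one of the two conditions met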
# CDK5 p35 inh: blocks human CDK5/p35 kinase activity; AID 488839; 330,000 compounds, 0.01% hits; Recombinant CDK5/p35, ADP-Glo luminescence, 60 min; Q00535+Q15078; inhibition, % at 10 µM;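 active means highest replicate inhibition of at least 50% and at least 75% of replicates reaching 50%; inconclusive means only one of the two criteria met; inactive means both criteria failed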;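 further: plate controls were DMSO neutral control for no effect and GW8510 at 10 µM for full effect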
# SR-BI DiI-HDL act: SR-BI HDL lipid transfer activation. 320,000 compounds, 0.096% hits. AID 504775. CHO ldlA[mSR-BI] cells, DiI-HDL uptake fluorescence, 3 h; 100 = double the neutral-control signal. activation, % at 12.5 µM;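 active means mean replicate activation of at least 60% and every replicate at or above 60%; inconclusive means mean or all-replicate condition met, but not both; inactive means mean below 60% and not all replicates reaching 60%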;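 further: 0% = median plate neutral-control signal and 100% = twice that signal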
#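 Material: SR-BI-overexpressing, LDLR-lacking CHO cells; schedule: compound exposure 3 h, 37 °C; reagent: DiI-labelled HDL at 10 µg/mL final; technique: bottom-read fluorescence, 550/595 nm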
# The depositor's hits bear a star; ? = inconclusive; . = no result shown. Unless noted, no stated cut-off is given here; in the data, active means inhibition above about 50%; inactive means the rest.
SMILES,NSD2 HMT inh,Dyrk1A ADPGlo,SR-BI HDL uptake,dFosB activator,CDK5 p35 inh,SR-BI DiI-HDL act
CCOc1ccccc1NC(=O)C(=O)N/N=C/c1cc(Br)ccc1O,1,2,126*,5,-1,-126
O=C(Nc1ccc(Cl)c(S(=O)(=O)N2CCOCC2)c1)c1cc(-c2ccccn2)nc2ccccc12,-1,-2,83*,6,-3,-83
N/C(=N\OC(=O)COc1ccc(Cl)cc1Br)c1cccnc1,-11,4,12,10,0,-12
CCOC(=O)N1CCC(NC(=O)c2ccc3c(c2)N(C)C(=O)/C(=C/c2cccc(OC)c2)S3)CC1,0,-3,75*,0,-1,-75
O=c1[nH]c(CSc2nc3ccccc3s2)nc2ccccc12,.,-6,1,-7,0,-1
CCOC(=O)Nc1nc(-c2ccccc2)c(C(=O)c2ccc(Cl)cc2)s1,0,4,83*,-14,2,-83
O=c1[nH]c2ccccc2c2ccccc12,0,20,-9,-18,2,9
N=C1N(c2ccccc2)C(=S)C(=Nc2ccccc2)N1c1ccccc1,0,0,24,-4,-1,-24
O=C1CCCCN1CCC(=O)N1CCCC(N2CCN(c3ccccc3)CC2)C1 (centres undefined),.,2,-7,1,2,7
CC(/C=C1\SC(=Nc2cccnc2)NC1=O)=C\c1ccccc1,-1,.,-1,-12,-3,1
Cc1ccc(CNC(=O)CCS(=O)(=O)c2cc3c(cc2Br)CCN3C(=O)C2CC2)o1,3,.,.,.,.,.
Oc1c(Br)cc(Br)cc1/C=N/NC(=S)N[C@H]1CC2C=CC1C2 (some centres undefined),6,7,78*,-6,0,-78
Cc1cccc(/C=N/NC(=O)c2c(-c3ccccc3)noc2C)c1O,1,6,102*,-12,1,-102
Cc1[nH]c2ccccc2c1/C=N/Nc1nc(Nc2ccccc2)nc(N2CCOCC2)n1,1,-1,130*,23*,1,-130
Cc1ccc(N=C2NC(=O)/C(=C/c3cn(C)c4ccccc34)S2)cc1C,-5,-6,81*,?,0,-81
CCc1nc2ccc(C(=O)NCCOc3ccc(OC)cc3)cn2c1N(C)C(=O)C1CCCCC1,7,.,.,.,.,.
Cc1ccc(C(=O)N[C@H](C(=O)Nc2sccc2C(N)=O)C(C)C)cc1,1,3,.,-10,0,.
CCN1CCc2c(sc(NC(=O)Nc3ccc(Cl)c(Cl)c3)c2C(N)=O)C1,-7,-3,5,56*,0,-5
CC1CCN(S(=O)(=O)c2ccc3c(c2)N(CC(=O)NCCCN2CC(C)CC(C)C2)C(=O)CS3)CC1 (centres undefined),4,-3,3,-11,0,-3
O=C(Nn1cnnc1)c1ccc(Cl)cc1,-6,-6,-17,1,-3,17
N#Cc1sc2nc(N3CCCCC3)c3c(c2c1N)CCCC3,0,-1,74*,-6,0,-74
Cc1ccc(-n2ncc3c2CC(C)(C)CC3NC(=O)CCn2cncn2)cc1 (centres undefined),-1,-1,-2,-7,1,.
O=C1C=C(c2ccc(Br)c3ccccc23)C[C@@H](c2ccc3c(c2)OCO3)C1,.,-1,32,-5,-5,-32
COc1ccc(-c2cc(-c3cc(F)ccc3O)[nH]n2)cc1OC,0,12,72*,6,1,-72
COc1ccc(-c2cc(-c3ccc(OC)cc3)c(C#N)c(SC)n2)cc1,2,-4,80*,-6,3,-80
SMILES,NSD2 HMT inh,Dyrk1A ADPGlo,SR-BI HDL uptake,dFosB activator,CDK5 p35 inh,SR-BI DiI-HDL act
O=C(CCCn1c(=S)[nH]c2cc3c(cc2c1=O)OCO3)NCCc1ccccc1Cl,0,-8,41,14,2,-41
N#CCC(=O)Nc1ccc(C(=O)OCC(=O)NC(=O)NCc2ccco2)cc1,-5,-1,-7,2,-1,7
CC(=O)c1ccc(NC(=O)COC(=O)CCC(=O)c2cccs2)cc1,-1,-10,-270,-8,1,270*
NC(=O)C1CCCN(C(=O)CCCNC(=O)c2ccc(Cl)cc2)C1 (centres undefined),-1,4,-21,2,1,21
COc1cccc(C(=O)Nc2ccc3nc(N4CCOCC4)cc(C)c3c2)c1,.,3,79*,-1,-1,-79
CCc1c(C#N)c(SCCC(=O)Nc2ccc(C)cc2)nc2c1C(=O)CC(C)(C)C2,-2,8,73*,-5,0,-73
